pIC50: −log10 of the molar value. Activity calls are given as the source filed them. The calls are words filed in the database; no cut-off is given here.
Key:
[1] = Inhibition of sheep brain dynamin 1 GTPase activity by malachite green GTPase assay; set-up: species or system Ovis aries
How it was run: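 Buffer: 5 mM Tris pH 7.4, 10 mM NaCl, 2 mM Mg2+, 0.05% Tween 80, leupeptin, PMSF. GTP 0.3 mM, 30 min at 37 °C. Stopped with EDTA, malachite green added, A650 read against a phosphate standard. IC50 is the mean of at least three experiments in duplicate.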

Ovis aries [2] = organism: Ovis aries; assay: Inhibition of sheep brain dynamin 1 GTPase activity at 300 uM by malachite green GTPase assay
Dynamin-2 (Homo sapiens) [3] = molecular target: T1, Dynamin-2 (Homo sapiens) (UniProt P50570); assay: Inhibition of dynamin 2-mediated endocytosis internalization of Texas red-transferrin in human U2OS cells at 100 uM pretreated for 30 mins; format: cell-based
T1 sequence (whole entry): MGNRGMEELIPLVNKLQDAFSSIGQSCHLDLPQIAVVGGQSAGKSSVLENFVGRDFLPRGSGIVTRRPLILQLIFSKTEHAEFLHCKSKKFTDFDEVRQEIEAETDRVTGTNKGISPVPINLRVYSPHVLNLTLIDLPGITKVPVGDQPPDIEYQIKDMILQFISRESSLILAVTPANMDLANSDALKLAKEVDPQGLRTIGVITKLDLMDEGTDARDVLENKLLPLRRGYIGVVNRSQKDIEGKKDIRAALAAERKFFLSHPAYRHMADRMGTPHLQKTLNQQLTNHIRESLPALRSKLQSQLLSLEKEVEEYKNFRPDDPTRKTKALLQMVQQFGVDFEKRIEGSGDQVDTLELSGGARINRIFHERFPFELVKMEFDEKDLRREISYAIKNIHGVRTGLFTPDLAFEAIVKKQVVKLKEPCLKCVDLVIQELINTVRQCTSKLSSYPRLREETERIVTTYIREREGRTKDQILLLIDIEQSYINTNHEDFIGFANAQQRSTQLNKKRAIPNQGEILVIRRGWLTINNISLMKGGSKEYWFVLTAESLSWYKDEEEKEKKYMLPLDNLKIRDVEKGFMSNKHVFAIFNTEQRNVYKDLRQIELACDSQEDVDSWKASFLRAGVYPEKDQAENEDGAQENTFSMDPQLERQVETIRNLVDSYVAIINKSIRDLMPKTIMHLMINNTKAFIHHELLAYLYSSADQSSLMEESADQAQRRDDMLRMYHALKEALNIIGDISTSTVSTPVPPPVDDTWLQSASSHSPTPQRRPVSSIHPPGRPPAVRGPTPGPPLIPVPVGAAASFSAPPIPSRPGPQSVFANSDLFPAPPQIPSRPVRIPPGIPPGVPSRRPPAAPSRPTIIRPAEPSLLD
How it was run: (§1)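 U2OS cells in DMEM/10% FCS on fibronectin-coated wells, serum-starved overnight (16 h). Preincubated 30 min with drug or vehicle, then Tf-Texas Red 4 µg/mL for 8 min at 37 °C. Ice-cold acid wash (0.2 M acetic acid/0.5 M NaCl, pH 2.8) strips surface Tf. Cells fixed in 4% PFA and DAPI-stained, and internalized Tf-TxR imaged by fluorescence microscopy. Final DMSO at most 1%.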

U2OS = assay: Toxicity against human U2OS cells assessed as effect on cell morphology after 30 mins; format: cell-based; settings: 0.5 h
Dynamin-2 (Homo sapiens) [4] = molecular target: T1, Dynamin-2 (Homo sapiens); assay: Inhibition of dynamin 2-mediated endocytosis internalization of Texas red-transferrin in human U2OS cells at 30 uM pretreated for 30 mins; format: cell-based; how it was run: as §1
Ovis aries [5] = organism: Ovis aries; assay: Uncompetitive inhibition of sheep brain dynamin 1 GTPase activity using variable GTP level by kinetic assay; format: tissue-based
How it was run: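 Malachite green Pi release assay with PS-stimulated sheep brain dynamin I (20 nM) at 37 °C for 30 min, with GTP substrate varied in the presence of inhibitor. Vmax and Km were obtained by nonlinear Michaelis–Menten fitting, then the data were replotted as Lineweaver–Burk to assign the inhibition mode.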

[6] = Toxicity against human fibroblasts assessed as cell viability at 10 uM by trypan blue exclusion method; format: cell-based, Fibroblast; settings: read-out: Activity
How it was run: (§2)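 Cells seeded at 1 × 10⁵ per 10 cm dish. From 24 h after seeding, exposed continuously for 7 days to drug (10 µM) or 0.5% DMSO vehicle. Floating and adherent cells collected, and viability scored by Trypan Blue exclusion on an automated analyzer. Cell lines: hTert breast stromal fibroblasts, two primary skin fibroblast lines, a primary myoblast line, NIH3T3.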

[7] = Toxicity against mouse NIH/3T3 cells assessed as cell viability at 10 uM by trypan blue exclusion method; format: cell-based, NIH3T3; settings: read-out: Activity; how it was run: as §2

SMILES | pIC50 [1] | inhibition (Ovis aries [2]) | further results
Cc1cc2ccccc2n1CCN(C)C | 3.52 |  | 
CCNC(=O)/C(C#N)=C/c1c(C)n(CCCN(C)C)c2ccccc12 |  | inactive | 
CCNC(=O)/C(C#N)=C/c1c(C)n(CCN(C)C)c2ccccc12 |  | inactive | 
CN(C)CCn1cc(CC(=O)O)c2ccccc21 |  | inactive | 
CN(C)CCCn1cc(CCC(=O)O)c2ccccc21 | 3.84 |  | 
Cc1cc2ccccc2n1CCCN(C)C | 3.52 |  | 
CN1CCCC1CCn1cc(C2=C(c3c[nH]c4ccccc34)C(=O)NC2=O)c2ccccc21 (centres undefined) | 4.00 |  | 
CCCCCCNC(=O)/C(C#N)=C/c1c(C)n(CCCN(C)C)c2ccccc12 | 5.18 |  | Activity (Dynamin-2 (Homo sapiens) [3]): Active; Activity (U2OS): Non-toxic
CN(C)CCCn1cc(CC(=O)O)c2ccccc21 |  | inactive | 
CCCCCCCCNC(=O)/C(C#N)=C/c1c(C)n(CCCN(C)C)c2ccccc12 | 5.48 |  | Activity (Dynamin-2 (Homo sapiens) [4]): Active; Activity (Dynamin-2 (Homo sapiens) [3]): Active; Activity (U2OS): Non-toxic; Activity (Ovis aries [5]): Active
CCCCCCCCCCCCCCNC(=O)/C(C#N)=C/c1c(C)n(CCCN(C)C)c2ccccc12 | 4.28 |  | 
CCCCCCCCCCNC(=O)/C(C#N)=C/c1c(C)n(CCN(C)C)c2ccccc12 | 5.00 |  | Activity (Dynamin-2 (Homo sapiens) [3]): Active; Activity (U2OS): Non-toxic
CCCCCCCCCCCCCCNC(=O)/C(C#N)=C/c1c(C)[nH]c2ccccc12 |  | inactive | 
CCCCCCCCNC(=O)/C(C#N)=C/c1c(C)n(CCN(C)C)c2ccccc12 | 5.04 |  | Activity (Dynamin-2 (Homo sapiens) [3]): Active; Activity (U2OS): Non-toxic
CCCCCCCCCCCCNC(=O)/C(C#N)=C/c1c(C)n(CCN(C)C)c2ccccc12 | 4.49 |  | 
CN(C)CCCn1ccc2ccccc21 | 3.52 |  | 
CCCCCCCCCCCCCCNC(=O)/C(C#N)=C/c1c(C)n(CCN(C)C)c2ccccc12 | 4.42 |  | 
Cc1c(/C=C(\C#N)C(=O)NC2CCCCC2)c2ccccc2n1CCN(C)C | 3.52 |  | 
CN(C)CCCn1cc(C2=C(c3c[nH]c4ccccc34)C(=O)NC2=O)c2ccccc21 [GF-109203] | 4.00 |  | 
CN(C)CCn1cc(CCC(=O)O)c2ccccc21 | 3.88 |  | 
CCCCNC(=O)/C(C#N)=C/c1c(C)n(CCN(C)C)c2ccccc12 | 3.52 |  | 
Cc1c(C=O)c2ccccc2n1CCCN(C)C |  | inactive | 
CN(C)CCn1ccc2ccccc21 | 3.52 |  | 
CCCNC(=O)/C(C#N)=C/c1c(C)n(CCCN(C)C)c2ccccc12 |  | inactive | 
Cc1c(C=O)c2ccccc2n1CCN(C)C |  | inactive | 
CCCCCCCCNC(=O)/C(C#N)=C/c1cn(CCCN(C)C)c2ccccc12 | 5.89 |  | Activity (Dynamin-2 (Homo sapiens) [4]): Active; Activity (Dynamin-2 (Homo sapiens) [3]): Active; Activity (U2OS): Non-toxic; viability at 10 µM [6]: > 98%; viability at 10 µM [7]: > 98%
CCCCCCNC(=O)/C(C#N)=C/c1c(C)n(CCN(C)C)c2ccccc12 | 5.11 |  | 
CCCNC(=O)/C(C#N)=C/c1c(C)n(CCN(C)C)c2ccccc12 |  | inactive | 
CCCCNC(=O)/C(C#N)=C/c1c(C)n(CCCN(C)C)c2ccccc12 |  | inactive | 
Cc1c(/C=C(\C#N)C(=O)NC2CCCCC2)c2ccccc2n1CCCN(C)C | 3.52 |  | 

The next lines start with results.

pIC50 [1] | inhibition (Ovis aries [2]) | SMILES | further results
 | inactive | CCCNC(=O)/C(C#N)=C/c1c(C)[nH]c2ccccc12 | 
 | inactive | CCCCNC(=O)/C(C#N)=C/c1c(C)[nH]c2ccccc12 | 
 | inactive | CCCCCCCCNC(=O)/C(C#N)=C/c1c(C)[nH]c2ccccc12 | 
 | inactive | CCCCCCCCCCCCNC(=O)/C(C#N)=C/c1c(C)[nH]c2ccccc12 | 
 | inactive | Cc1[nH]c2ccccc2c1/C=C(\C#N)C(=O)NCc1ccccc1 | 
 | inactive | Cc1[nH]c2ccccc2c1/C=C(\C#N)C(=O)NC1CCCCC1 | 
3.71 |  | Cc1c(/C=C(\C#N)C(=O)NCc2ccccc2)c2ccccc2n1CCN(C)C | 
3.60 |  | COc1ccc(CNC(=O)/C(C#N)=C/c2c(C)n(CCN(C)C)c3ccccc23)cc1 | 
 | inactive | COc1ccc(CNC(=O)/C(C#N)=C/c2c(C)[nH]c3ccccc23)cc1 | 
3.65 |  | COc1ccc(CNC(=O)/C(C#N)=C/c2c(C)n(CCCN(C)C)c3ccccc23)cc1 | 
 | inactive | CCCCCCNC(=O)/C(C#N)=C/c1c(C)[nH]c2ccccc12 | 
 | inactive | CCCCCCCCCCNC(=O)/C(C#N)=C/c1c(C)[nH]c2ccccc12 | 
 | inactive | CCNC(=O)/C(C#N)=C/c1c(C)[nH]c2ccccc12 | 
3.70 |  | Cc1c(/C=C(\C#N)C(=O)NCc2ccccc2)c2ccccc2n1CCCN(C)C | 
